Reference: ChEMBL document CHEMBL3616436, “Synthesis, cytotoxicity and antimicrobial activity of thiourea derivatives incorporating 3-(trifluoromethyl)phenyl moiety” (Eur J Med Chem, 2015)
pEC50: −log10 of the molar value. In brackets after ≈: the same amount, converted by molar mass. Activity calls are given as the source filed them. No cut-off for these calls is given here.

Assays:
[1] = test system: Human immunodeficiency virus 1; assay: Antiviral activity against HIV1 3B infected in human MT4 cells assessed as protection against virus-induced cytopathogenicity by MTT assay; type: functional, organism-based; conditions: Human immunodeficiency virus 1, 3B
[2] = test system: Staphylococcus epidermidis; assay: Antimicrobial activity against Staphylococcus epidermidis ATCC 35984 at 400 ug after 18 hrs by disc-diffusion method; type: functional; conditions: ATCC 35984, 18 h, read-out: IZ
Outline: (§1)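 Disc diffusion on Mueller-Hinton II agar per CLSI; 9 mm paper discs loaded with 400 µg compound from DMSO solution, dried, placed on agar; growth inhibition zone diameter read after 18 h at 35°C.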

Micrococcus luteus [3] = assay: Antimicrobial activity against Micrococcus luteus ATCC 10240 at 400 ug after 18 hrs by disc-diffusion method; type: functional; conditions: ATCC 10240, 18 h, read-out: IZ; outline: as §1
Staphylococcus aureus [4] = assay: Antimicrobial activity against Staphylococcus aureus ATCC 25923 at 400 ug after 18 hrs by disc-diffusion method; type: functional; conditions: ATCC 25923, 18 h, read-out: IZ; outline: as §1
[5] = Antiviral activity against Bovine viral diarrhea virus 1-NADL ATCC VR-534 infected in MDBK cells assessed as protection against virus-induced cytopathogenicity after 3 to 4 days by MTT assay; type: functional, cell-based; conditions: Bovine viral diarrhea virus isolates and strains, ATCC VR-534, MDBK
Outline: (§2)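 Cells seeded in 96-well plates (BHK 5x10^4, MDBK 3x10^4 cells/well), grown overnight to confluence, infected at m.o.i. 0.01 (BHK for Reo-1, MDBK for BVDV); serial compound dilutions in maintenance medium with 0.5% inactivated FBS added after 1 h; viability by MTT after 3–4 days at 37°C; EC50 for 50% protection by linear regression.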

[6] = test system: Mammalian orthoreovirus 1; assay: Antiviral activity against Reovirus type-1 ATCC VR-214 infected in BHK cells assessed as protection against virus-induced cytopathogenicity after 3 to 4 days by MTT assay; type: functional, cell-based; conditions: Mammalian orthoreovirus 1, ATCC VR-214, BHK; outline: as §2
[7] = test system: Staphylococcus epidermidis; assay: Antimicrobial activity against Staphylococcus epidermidis ATCC 35984 after 18 hrs by twofold serial microdilution method; type: functional; conditions: ATCC 35984, 18 h
[8] = Cytotoxicity against African green monkey Vero 76 cells assessed as cell viability after 48 to 96 hrs by crystal violet staining; type: cell-based; conditions: chlorocebus sabaeus
[9] = test system: Mycobacterium tuberculosis; assay: Antimycobacterial activity against Mycobacterium tuberculosis H37Rv ATCC 25618; type: functional
Outline: (§3)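 Classical test-tube successive-dilution method in Youmans' modification of Proskauer and Beck liquid medium with 10% bovine serum. Inoculum came from 14-day cultures. DMSO stock was 10 mg/mL, diluted geometrically in medium. Tubes were incubated at 37 °C. Concentrations tested were 3.1, 6.2, 12.5, 25, 50 and 100 µg/ml. MIC is the minimum concentration inhibiting growth relative to compound-free tubes.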

[10] = test system: Staphylococcus epidermidis; assay: Antimicrobial activity against Staphylococcus epidermidis ATCC 12228 at 400 ug after 18 hrs by disc-diffusion method; type: functional; conditions: ATCC 12228, 18 h, read-out: IZ; outline: as §1
Human alphaherpesvirus 1 = assay: Antiviral activity against Human herpesvirus 1 KOS ATCC VR-1493 infected in African green monkey Vero 76 cells assessed as reduction of virus-plaque formation after 3 days by crystal violet staining; type: functional, organism-based; conditions: Human alphaherpesvirus 1, KOS ATCC VR1493, Vero, 72 h
Outline: (§4)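 Plaque reduction: Vero-76 at 2x10^5 cells/well grown to confluent monolayers, infected 2 h at 50–100 PFU/well; after removing unadsorbed virus, overlay of D-MEM, 1% inactivated FBS, 0.75% methylcellulose with or without serial compound dilutions; 3 days at 37°C, fixed and stained with crystal violet in 50% ethanol, plaques counted; EC50 by linear regression.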

Staphylococcus aureus [11] = assay: Antimicrobial activity against Staphylococcus aureus NCTC 4163 after 18 hrs by twofold serial microdilution method; type: functional; conditions: NCTC 4163, 18 h
[12] = Cytotoxicity against human MT4 cells; type: cell-based
Staphylococcus aureus [13] = assay: Antimicrobial activity against Staphylococcus aureus ATCC 29213 after 18 hrs by twofold serial microdilution method; type: functional; conditions: ATCC 29213, 18 h
Staphylococcus aureus [14] = assay: Antimicrobial activity against Staphylococcus aureus ATCC 29213 at 400 ug after 18 hrs by disc-diffusion method; type: functional; conditions: ATCC 29213, 18 h, read-out: IZ; outline: as §1
Vaccinia virus = assay: Antiviral activity against Human Vaccinia virus ATCC VR-1549 infected in African green monkey Vero 76 cells assessed as reduction of virus-plaque formation after 3 days by crystal violet staining; type: functional, organism-based; conditions: Orthopoxvirus vaccinia, ATCC VR-1549, Vero, 72 h
Proteus vulgaris = assay: Antimicrobial activity against Proteus vulgaris NCTC 4635 at 400 ug after 18 hrs by disc-diffusion method; type: functional; outline: as §1
Enterococcus hirae = assay: Antimicrobial activity against Enterococcus hirae ATCC 10541 at 400 ug after 18 hrs by disc-diffusion method; type: functional; conditions: for zone of inhibition at 400 µg/disc: ATCC 10541, 18 h, read-out: IZ; outline: as §1
[15] = test system: Mycobacterium tuberculosis; assay: Antimycobacterial activity against drug-sensitive Mycobacterium tuberculosis Spec. 192; type: functional; outline: as §3
Enterococcus faecalis = assay: Antimicrobial activity against Enterococcus faecalis ATCC 29212 at 400 ug after 18 hrs by disc-diffusion method; type: functional; conditions: ATCC 29212, 18 h, read-out: IZ; outline: as §1
[16] = test system: Staphylococcus epidermidis; assay: Antimicrobial activity against Staphylococcus epidermidis ATCC 12228 after 18 hrs by twofold serial microdilution method; type: functional; conditions: ATCC 12228, 18 h
Bacillus subtilis = assay: Antimicrobial activity against Bacillus subtilis ATCC 6633 at 400 ug after 18 hrs by disc-diffusion method; type: functional; conditions: ATCC 6633, 18 h, read-out: IZ; outline: as §1
Staphylococcus aureus [17] = assay: Antimicrobial activity against Staphylococcus aureus ATCC 6538 after 18 hrs by twofold serial microdilution method; type: functional; conditions: ATCC 6538, 18 h
Yellow fever virus = assay: Antiviral activity against Yellow fever virus 17D infected in BHK cells assessed as protection against virus-induced cytopathogenicity after 3 to 4 days by MTT assay; type: functional, cell-based
[18] = Cytotoxicity against bovine MDBK cells assessed as cell viability after 48 to 96 hrs by MTT assay; type: cell-based, Bos taurus; conditions: cattle
[19] = Cytotoxicity against BHK cells assessed as cell viability after 48 to 96 hrs by MTT assay; type: cell-based, Mesocricetus auratus; conditions: hamster
Coxsackievirus B5 = assay: Antiviral activity against Human coxsackievirus B5 ATCC VR-29 infected in African green monkey Vero 76 cells assessed as reduction of virus-plaque formation after 3 days by crystal violet staining; type: functional, organism-based; conditions: Enterovirus B, ATCC VR-29, Vero, 72 h; outline: as §4
Staphylococcus aureus [20] = assay: Antimicrobial activity against Staphylococcus aureus ATCC 6538 at 400 ug after 18 hrs by disc-diffusion method; type: functional; conditions: ATCC 6538, 18 h, read-out: IZ; outline: as §1
Staphylococcus aureus [21] = assay: Antimicrobial activity against Staphylococcus aureus ATCC 25923 after 18 hrs by twofold serial microdilution method; type: functional; conditions: ATCC 25923, 18 h
Bacillus cereus = assay: Antimicrobial activity against Bacillus cereus ATCC 11778 at 400 ug after 18 hrs by disc-diffusion method; type: functional; conditions: ATCC 11778, 18 h, read-out: IZ; outline: as §1
[22] = test system: Vesicular stomatitis virus; assay: Antiviral activity against Vesicular stomatitis virus ATCC VR 1540 infected in African green monkey Vero 76 cells assessed as reduction of virus-plaque formation after 2 days by crystal violet staining; type: functional, organism-based; conditions: ATCC VR 1540, Vero, 48 h
Micrococcus luteus [23] = assay: Antimicrobial activity against Micrococcus luteus ATCC 9341 at 400 ug after 18 hrs by disc-diffusion method; type: functional; conditions: ATCC 9341, 18 h, read-out: IZ; outline: as §1
Staphylococcus aureus [24] = assay: Antimicrobial activity against Staphylococcus aureus NCTC 4163 at 400 ug after 18 hrs by disc-diffusion method; type: functional; conditions: NCTC 4163, 18 h, read-out: IZ; outline: as §1
Poliovirus 1 = assay: Antiviral activity against Poliovirus type 1 ATCC VR-1562 infected in African green monkey Vero 76 cells assessed as reduction of virus-plaque formation after 2 days by crystal violet staining; type: functional, organism-based; conditions: Enterovirus C, ATCC VR-1562, Vero, 48 h

Row | SMILES | pEC50 [1] | zone of inhibition at 400 µg/disc [2] [mm] | zone of inhibition at 400 µg/disc (Micrococcus luteus [3]) [mm] | zone of inhibition at 400 µg/disc (Staphylococcus aureus [4]) [mm] | pEC50 [5] | pEC50 [6] | MIC [7] [µg/mL] | CC50 [8] [µM] | MIC [9] [µg/mL] | zone of inhibition at 400 µg/disc [10] [mm] | pEC50 (Human alphaherpesvirus 1) | MIC (Staphylococcus aureus [11]) [µg/mL] | CC50 [12] [µM] | MIC (Staphylococcus aureus [13]) [µg/mL] | zone of inhibition at 400 µg/disc (Staphylococcus aureus [14]) [mm] | pEC50 (Vaccinia virus) | MIC [15] [µg/mL] | zone of inhibition at 400 µg/disc (Enterococcus faecalis) [mm] | MIC [16] [µg/mL] | zone of inhibition at 400 µg/disc (Bacillus subtilis) [mm] | also measured
1 | COC(=O)c1ccccc1NC(=S)Nc1cccc(C(F)(F)F)c1 | < 4.00 | 24 | 24 | 24 | < 4.00 | < 4.00 | 64 (≈ 181 µM) | > 100 | > 100 | 26 | < 4.00 | 32 (≈ 90.3 µM) | > 100 | 32 (≈ 90.3 µM) | 23 | < 4.00 | > 100 | 14 | 64 (≈ 181 µM) | 20 | inhibition zone (IZ) (Proteus vulgaris): inactive; zone of inhibition at 400 µg/disc (Enterococcus hirae): 11 mm; MIC (Staphylococcus aureus [17]): 32 µg/mL (≈ 90.3 µM); pEC50 (Yellow fever virus): < 4.00; CC50 [18]: > 100 µM; CC50 [19]: > 100 µM; pEC50 (Coxsackievirus B5): < 4.00; zone of inhibition at 400 µg/disc (Staphylococcus aureus [20]): 25 mm; MIC (Staphylococcus aureus [21]): 32 µg/mL (≈ 90.3 µM); zone of inhibition at 400 µg/disc (Bacillus cereus): 19 mm; pEC50 [22]: < 4.00; zone of inhibition at 400 µg/disc (Micrococcus luteus [23]): 25 mm; zone of inhibition at 400 µg/disc (Staphylococcus aureus [24]): 25 mm; pEC50 (Poliovirus 1): < 4.00
2 | COc1cccc(NC(=S)Nc2cccc(C(F)(F)F)c2)c1 | < 4.59 | 21 | 19 | 20 | < 4.28 | < 4.92 | 32 (≈ 98.1 µM) | 20 | > 100 | 22 | < 4.70 | 32 (≈ 98.1 µM) | 26 | 32 (≈ 98.1 µM) | 22 | < 4.70 | > 100 | 13 | 32 (≈ 98.1 µM) | 20 | inhibition zone (IZ) (Proteus vulgaris): inactive; zone of inhibition at 400 µg/disc (Enterococcus hirae): 12 mm; MIC (Staphylococcus aureus [17]): 32 µg/mL (≈ 98.1 µM); pEC50 (Yellow fever virus): < 4.92; CC50 [18]: 52 µM; CC50 [19]: 12 µM; pEC50 (Coxsackievirus B5): < 4.70; zone of inhibition at 400 µg/disc (Staphylococcus aureus [20]): 23 mm; MIC (Staphylococcus aureus [21]): 32 µg/mL (≈ 98.1 µM); zone of inhibition at 400 µg/disc (Bacillus cereus): 19 mm; pEC50 [22]: < 4.70; zone of inhibition at 400 µg/disc (Micrococcus luteus [23]): 24 mm; zone of inhibition at 400 µg/disc (Staphylococcus aureus [24]): 20 mm; pEC50 (Poliovirus 1): < 4.70
3 | Fc1ccccc1NC(=S)Nc1cccc(C(F)(F)F)c1 | < 4.33 | 20 | 23 | 19 | < 4.00 | < 4.27 | 32 (≈ 102 µM) | 64 | 100 (≈ 318 µM) | 20 | < 4.19 | 16 (≈ 50.9 µM) | 47 | 16 (≈ 50.9 µM) | 19 | < 4.19 | 100 (≈ 318 µM) | 13 | 16 (≈ 50.9 µM) | 20 | zone of inhibition at 400 µg/disc (Proteus vulgaris; NCTC 4635, 18 h, read-out: IZ): 11 mm; inhibition zone (IZ) (Enterococcus hirae): inactive; MIC (Staphylococcus aureus [17]): 16 µg/mL (≈ 50.9 µM); pEC50 (Yellow fever virus): < 4.27; CC50 [18]: > 100 µM; CC50 [19]: 54 µM; pEC50 (Coxsackievirus B5): < 4.19; zone of inhibition at 400 µg/disc (Staphylococcus aureus [20]): 21 mm; MIC (Staphylococcus aureus [21]): 16 µg/mL (≈ 50.9 µM); zone of inhibition at 400 µg/disc (Bacillus cereus): 18 mm; pEC50 [22]: < 4.19; zone of inhibition at 400 µg/disc (Micrococcus luteus [23]): 21 mm; zone of inhibition at 400 µg/disc (Staphylococcus aureus [24]): 18 mm; pEC50 (Poliovirus 1): < 4.19
